Common to all, as to type: functional
Experiment [1] relates to Jurkat. Briefly: Cytotoxicity against human Jurkat cells assessed as cell viability at 2 uM after 24 hrs by MTT assay relative to control. Particulars: read-out: Activity. Summed up: (§1)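 Suspension lines grown in α-MEM plus 10% FBS and penicillin-streptomycin, 37 °C, 5% CO2. Seeded at 30,000 cells/well in phenol-red-free α-MEM and rested 15 h. Exposed to 10 µM, or 2 µM in the lower-dose repeat, at 1% DMSO final for 24 h. 5 mg/ml MTT added directly for 3 h at 37 °C. Plates spun, formazan dissolved in DMSO, OD read at 550 nm. Viability relative to vehicle.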
In general terms: Formazan colour is commonly taken as a measure of viable cells.

The test system of experiment [2] is JeKo-1. The experiment is described as follows: Cytotoxicity against human JeKo1 cells assessed as cell viability at 2 uM after 24 hrs by MTT assay relative to control. The following applies: JeKo-1, 24 h, read-out: Activity. Summed up:
as §1

For experiment [3], the system named is Jurkat. Briefly: Cytotoxicity against human Jurkat cells assessed as cell viability at 10 uM after 24 hrs by MTT assay relative to control. The following applies: read-out: Activity. Summed up: as §1
Experiment [4] has as its system JeKo-1. The experiment is described as follows: Cytotoxicity against human JeKo1 cells assessed as cell viability at 10 uM after 24 hrs by MTT assay relative to control. Particulars: JeKo-1, 24 h, read-out: Activity. Summed up: as §1
The subject of experiment [5] is HeLa. Briefly: Cytotoxicity against human HeLa cells assessed as cell viability at 10 uM after 24 hrs by MTT assay relative to control. The following applies: read-out: Activity. The method in brief: (§2)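 Adherent lines in DMEM plus 10% FBS and penicillin-streptomycin, 37 °C, 5% CO2, lifted with Accutase. Seeded at 500–10,000 cells/well and rested 15 h. Compounds from 10 mM DMSO stocks dosed at 10 µM final, 1% DMSO final, n = 5, for 24 h. Medium then swapped for 1 mg/ml MTT in phenol-red-free medium for 3 h at 37 °C. Formazan dissolved in DMSO, OD read at 550 nm. Viability normalised to 1% DMSO vehicle control.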

In experiment [6] the test system is A549. The experiment is described as follows: Cytotoxicity against human A549 cells assessed as cell viability at 10 uM after 24 hrs by MTT assay relative to control. The following applies: A549, 24 h, read-out: Activity. The method in brief: as §2
Experiment [7] has as its system HCT-116. Briefly: Cytotoxicity against human HCT116 cells assessed as cell viability at 10 uM after 24 hrs by MTT assay relative to control. Particulars: HCT-116, 24 h, read-out: Activity. Summed up: as §2
Experiment [8] has as its system SJSA-1. The experiment is described as follows: Cytotoxicity against human SJSA1 cells assessed as cell viability at 10 uM after 24 hrs by MTT assay relative to control. Particulars: SJSA-1, 24 h, read-out: Activity. The method in brief: as §2
Experiment [9] deals with SK-N-MC. The experiment is described as follows: Cytotoxicity against human SK-N-MC cells assessed as cell viability at 10 uM after 24 hrs by MTT assay relative to control. The following applies: read-out: Activity. Summed up: as §2
Experiment [10] deals with PC-3. The experiment is described as follows: Cytotoxicity against human PC3 cells assessed as cell viability at 10 uM after 24 hrs by MTT assay relative to control. Particulars: PC-3, 24 h, read-out: Activity. Summed up:
as §2

In experiment [11] the test system is MDA-MB-231. Briefly: Cytotoxicity against human MDA-MB-231 cells assessed as cell viability at 10 uM after 24 hrs by MTT assay relative to control. The following applies: MDA-MB-231, 24 h, read-out: Activity. The method in brief:
as §2

Experiment [12] relates to SK-MEL-2. Briefly: Cytotoxicity against human SK-MEL-2 cells assessed as cell viability at 10 uM after 24 hrs by MTT assay relative to control. The following applies: SK-MEL-2, 24 h, read-out: Activity. Summed up:
as §2

The structures appear in SMILES notation.

This passage reports viability results from ChEMBL document CHEMBL4219033, “Anticancer activity profiling of parthenolide analogs generated via P450-mediated chemoenzymatic synthesis” (2018).

Regarding `C=C1C(=O)O[C@@H]2[C@H]3O[C@]3(C)CC/C=C(/C)[C@@H](OC(=O)Nc3ccccc3)C[C@@H]12`, the results for the viability at 2 µM in [1] and in [2] were 89.8% and 92.2%, respectively. Besides, the viability at 10 µM in [3] is 2.9%; in experiment [4], 2.6%; in [5], 69%; in experiment [6], 84.5%; in [7] it was 55.3%; in [8], 96.6%. Besides, the viability at 10 µM came to 91.9% in experiment [9], 88.4% in experiment [10], 100% in [11] and 69.4% in [12].
In the case of `C=C1C(=O)O[C@@H]2[C@H]3O[C@]3(C)CC/C=C(/C)[C@@H](OC(C(=O)OCC)c3ccccc3)C[C@@H]12` (some centres undefined), the viability at 2 µM was 85.9% in experiment [1] and 76.6% in experiment [2]. In addition, the viability at 10 µM in experiment [3] was 0%; in [4], -2.9%; in [5] it was 77.5%; in experiment [6], 60.7%; in experiment [7] it was 46.2%; in experiment [8], 100%. In addition, the viability at 10 µM stood at 100% in experiment [9], 78.9% in [10], 90% in [11] and 72.5% in experiment [12].
Take `C=C1C(=O)O[C@@H]2[C@H]3O[C@]3(C)CC/C=C(\C)[C@@H](OC(=O)c3ccc(C(F)(F)F)cc3)C[C@@H]12`: the figures for the viability at 2 µM in [1] and in [2] were 78.9% and 93.6%, respectively. Further, the viability at 10 µM was found to be 93.2% in experiment [3]; 23.3% in [4]; 68% in experiment [5]; 90.4% in experiment [6]; 40% in experiment [7]; 58.2% in experiment [8]. Besides, the viability at 10 µM turned out to be 67.4% in experiment [9], 47.6% in experiment [10], 69% in experiment [11] and 88.1% in experiment [12].
On to `C=C1C(=O)O[C@@H]2[C@H]3O[C@]3(C)CC/C=C(/C)[C@@H](OC(C(=O)OCC)c3ccc(C(F)(F)F)cc3)C[C@@H]12` (some centres undefined), for which the viability at 2 µM in experiment [1] came out at 80.6%; in experiment [2], 76.3%. For the same compound, the viability at 10 µM in experiment [3] was 0%; in experiment [4], -1.4%; in experiment [5] it was 67.1%; in experiment [6], 70.4%; in experiment [7], 20%; in experiment [8], 100%. The viability at 10 µM in experiment [9] came to 69.8%; in experiment [10] it was 60.4%; in [11], 77.6%; in experiment [12], 71.2%.
As to `C=C1C(=O)O[C@@H]2[C@H]3O[C@]3(C)CC/C=C(/COC(C(=O)OCc3ccccc3)c3ccccc3)CC[C@@H]12` (some centres undefined), the figures for the viability at 2 µM in [1] and in experiment [2] were 87.8% and 98.7%, respectively. Moreover, the viability at 10 µM in [3] turned out to be 1%; in [4], 0.8%; in [5], 79.2%; in [6], 81.5%; in experiment [7], 45.8%; in experiment [8], 101%. Also, the viability at 10 µM in experiment [9] amounted to 97.8%; in [10], 85.2%; in experiment [11] it was 88.1%; in [12], 80.7%.
`C=C1C(=O)O[C@@H]2[C@H]3O[C@]3(C)CC/C=C(/C)[C@@H](OC(C(=O)OCc3ccccc3)c3ccccc3)C[C@@H]12` (some centres undefined): the viability at 2 µM in [1] is 82%; in experiment [2] it was 89.4%. Besides, the viability at 10 µM in experiment [3] was 0.6%; in [4], -1.3%; in [5], 79%; in experiment [6], 69.8%; in [7] it was 63.7%; in experiment [8], 103%. Moreover, the viability at 10 µM in [9] worked out at 84.1%; in [10], 91.9%; in experiment [11] it was 101%; in experiment [12] it was 66.3%.
Take `C=C1C(=O)O[C@@H]2[C@H]3O[C@]3(C)CC/C=C(/COC(C(=O)OCC)c3ccccc3)CC[C@@H]12` (some centres undefined): the viability at 2 µM in [1] was 87.8%; in [2], 88.6%. Also, the viability at 10 µM in experiment [3] is 18.3%; in experiment [4], 16.5%; in experiment [5], 85.1%; in [6] it was 59.1%; in [7], 76.7%; in experiment [8], 100%. For the same compound, the viability at 10 µM in experiment [9] is 98%; in [10] it was 85.8%; in [11], 98.8%; in experiment [12] it was 81.2%.
Regarding `C=C1C(=O)O[C@@H]2[C@H]3O[C@]3(C)CC/C=C(/COC(=O)c3ccc4ccccc4c3)CC[C@@H]12`, the viability at 2 µM in experiment [1] stood at 97.9%; in [2] it was 89.2%. The viability at 10 µM in experiment [3] worked out at 75.7%; in experiment [4], 63.2%; in experiment [5] it was 75%; in experiment [6] it was 84.5%; in experiment [7], 100%; in experiment [8], 98.3%. Moreover, the viability at 10 µM came to 104% in experiment [9], 81.9% in experiment [10], 100% in [11] and 73.6% in experiment [12].
As for `C=C1C(=O)O[C@@H]2[C@H]3O[C@]3(C)CC/C=C(/COC(=O)c3cc(-c4ccc(Cl)cc4)on3)CC[C@@H]12`, the viability at 2 µM was determined as 94% in experiment [1] and 90.6% in experiment [2]. In addition, the viability at 10 µM in experiment [3] turned out to be 47.1%; in [4] it was 39.4%; in experiment [5] it was 88.4%; in experiment [6] it was 102%; in experiment [7], 103%; in experiment [8], 100%. Further, the viability at 10 µM in [9] turned out to be 64.5%; in [10] it was 95.2%; in experiment [11], 100%; in experiment [12] it was 98.6%.
For `C=C1C(=O)O[C@@H]2[C@H]3O[C@]3(C)CC/C=C(/COC(=O)Nc3cccc4ccccc34)CC[C@@H]12`, the values for the viability at 2 µM in [1] and in experiment [2] were 96% and 102%, respectively. For the same compound, the viability at 10 µM turned out to be 89% in experiment [3]; 16.8% in [4]; 75% in [5]; 84.5% in experiment [6]; 100% in experiment [7]; 98.3% in [8]. Further, the viability at 10 µM in experiment [9] was found to be 104%; in experiment [10] it was 81.9%; in [11], 100%; in experiment [12], 73.6%.
In the case of `C=C1C(=O)O[C@@H]2[C@H]3O[C@]3(C)CC/C=C(/C)[C@@H](OC(=O)c3ccc4ccccc4c3)C[C@@H]12`, the viability at 2 µM worked out at 83.4% in [1] and 97% in experiment [2]. Besides, the viability at 10 µM in experiment [3] was 86.1%; in experiment [4], 71.9%; in [5], 88.8%; in experiment [6], 95.8%; in experiment [7] it was 100%; in experiment [8], 100%. The viability at 10 µM in experiment [9] stood at 96.8%; in experiment [10], 83.4%; in experiment [11] it was 100%; in [12], 98.7%.
Consider `C=C1C(=O)O[C@@H]2[C@H]3O[C@]3(C)CC/C=C(/COCc3ccccc3)CC[C@@H]12`, for which the viability at 2 µM in [1] is 91%; in experiment [2], 100%. The viability at 10 µM in experiment [3] was 6%; in [4] it was 5%; in experiment [5], 74.8%; in experiment [6], 99.3%; in [7], 96.3%; in experiment [8], 99.4%. Further, the viability at 10 µM was 75.3% in [9], 94.7% in [10], 100% in experiment [11] and 84.2% in experiment [12].
